ChEMBL document CHEMBL1828531, “Pyrazol-3-propanoic acid derivatives as novel inhibitors of leukotriene biosynthesis in human neutrophils” (Eur J Med Chem, 2011)

Experiments:
[1] = biological target: T1, Polyunsaturated fatty acid 5-lipoxygenase (Homo sapiens) (UniProt P09917); assay: Inhibition of 5-Lipoxygenase in arachidonic acid-stimulated human neutrophils assessed as residual activity at 10 uM after 15 mins by HPLC analysis in presence of A23187
T1 sequence (whole entry): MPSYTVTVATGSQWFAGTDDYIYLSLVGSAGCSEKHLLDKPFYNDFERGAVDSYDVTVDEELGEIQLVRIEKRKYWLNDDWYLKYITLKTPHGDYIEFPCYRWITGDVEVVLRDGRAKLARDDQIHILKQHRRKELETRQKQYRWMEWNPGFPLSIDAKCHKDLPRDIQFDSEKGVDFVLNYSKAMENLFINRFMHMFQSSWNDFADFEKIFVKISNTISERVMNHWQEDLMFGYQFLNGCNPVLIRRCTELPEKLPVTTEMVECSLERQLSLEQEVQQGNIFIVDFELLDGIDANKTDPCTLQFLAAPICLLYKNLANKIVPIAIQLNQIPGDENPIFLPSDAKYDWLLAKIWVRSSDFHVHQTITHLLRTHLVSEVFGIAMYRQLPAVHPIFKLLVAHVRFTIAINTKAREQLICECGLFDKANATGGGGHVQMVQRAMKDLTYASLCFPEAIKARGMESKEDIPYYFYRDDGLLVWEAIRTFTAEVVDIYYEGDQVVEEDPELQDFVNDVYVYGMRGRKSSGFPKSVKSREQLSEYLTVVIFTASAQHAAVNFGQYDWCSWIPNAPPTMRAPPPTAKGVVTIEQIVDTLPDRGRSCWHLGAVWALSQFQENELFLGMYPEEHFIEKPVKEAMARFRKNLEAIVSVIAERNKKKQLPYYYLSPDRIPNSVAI
In short: (§1)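 Human neutrophils, 5 × 10^6/mL in PBS/glucose/1 mM CaCl2, preincubated 15 min at RT, then 2.5 µM A23187 plus 20 µM AA for 10 min at 37 °C. Methanol stop, PGB1 internal standard, HPLC of LTB4, its all-trans isomers and 5-H(p)ETE. Residual % versus 0.3% DMSO vehicle, mean ± SEM, n = 3–5. IC50 by linear interpolation from 4–5 concentrations.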

[2] = biological target: T1, Polyunsaturated fatty acid 5-lipoxygenase (Homo sapiens); assay: Inhibition of recombinant human 5-Lipoxygenase expressed in Escherichia coli lysate assessed as residual activity at 10 uM after 10 mins by HPLC analysis
In short: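 Human 5-LO expressed at 30 °C in E. coli MV1190 (pT3-5LO); lysate 40,000 g supernatant in PBS pH 7.4 with 1 mM EDTA. Preincubated with compound 10 min at 4 °C, warmed 30 s at 37 °C. Started with 2 mM CaCl2 plus 20 µM AA, 10 min at 37 °C. Methanol stop, HPLC. Residual % versus 0.3% DMSO vehicle, n = 3–5.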

[3] = biological target: T2, Polyunsaturated fatty acid 5-lipoxygenase (Homo sapiens, UniProt P09917); assay: Inhibition of 5-Lipoxygenase in arachidonic acid-stimulated human neutrophils after 15 mins by HPLC analysis in presence of A23187; in short: as §1
T2 sequence (P09917 whole entry): T1 sequence (whole entry)

SMILES	Activity [1] [%]	Activity [2] [%]	IC50 [3] [nM]
NC(=O)C1CCN(C(=O)CCc2cc(-c3ccc(C(F)(F)F)cc3)n(-c3ccc(Cl)nn3)n2)CC1	104	103	–
CC(C)(C)c1ccc(CN2CCN(C(=O)CCc3cc(-c4ccc(C(F)(F)F)cc4)n(-c4ccc5ccccc5n4)n3)CC2)cc1	44.5	87.3	3000
CC(C)(C)c1ccc(CN2CCN(C(=O)CCc3cc(-c4ccc(F)cc4)n(-c4ccc5ccccc5n4)n3)CC2)cc1	10.4	114	2800
CC(C)(C)c1ccc(CN2CCN(C(=O)CCc3cc(-c4ccc(F)cc4)n(-c4ccccc4)n3)CC2)cc1	3.7	78.5	2500
Cc1ccc(-c2cc(CCC(=O)N3CCN(CC4CCCO4)CC3)nn2-c2ccc(Cl)nn2)cc1 (stereo unspecified)	86	106	–
Cc1ccc(-c2cc(CCC(=O)N3CCN(Cc4ccc(C(C)(C)C)cc4)CC3)nn2-c2ccc(Cl)cc2)cc1	27.7	111	2900
COc1ccc(-n2nc(CCC(=O)N3CCN(Cc4ccc(C(C)(C)C)cc4)CC3)cc2-c2ccc(C)cc2)nn1	27.1	86.1	3300
CCS(=O)(=O)N1CCN(C(=O)CCc2cc(-c3ccc(C)cc3)n(-c3ccc(Cl)nn3)n2)CC1	96.3	93.6	–
CC(C)(C)c1ccc(CN2CCN(C(=O)CCc3cc(-c4ccc(C(F)(F)F)cc4)n(-c4ccc(Cl)cc4)n3)CC2)cc1	43.9	138	8000
O=C(CCc1cc(-c2ccc(C(F)(F)F)cc2)n(-c2ccc(Cl)nn2)n1)N1CCN(C(=O)c2ccco2)CC1	81.8	126	–
CC(C)(C)c1ccc(CN2CCN(C(=O)CCc3cc(-c4ccc(C(F)(F)F)cc4)n(-c4ccccc4)n3)CC2)cc1	12.7	109	2900
COc1ccc(-n2nc(CCC(=O)N3CCN(Cc4ccc(C(C)(C)C)cc4)CC3)cc2-c2ccc(C(F)(F)F)cc2)nn1	36.2	56.1	8000

Further lines, results first:

Activity [1] [%]	Activity [2] [%]	IC50 [3] [nM]	SMILES
94.1	90.8	–	O=C(CCc1cc(-c2ccc(C(F)(F)F)cc2)n(-c2ccc(Cl)nn2)n1)Oc1ccc(-n2cccc2)cc1
95	90.8	–	O=C(CCc1cc(-c2ccc(F)cc2)n(-c2ccc(Cl)nn2)n1)N1CCN(C(=O)C2CCCO2)CC1 (stereo unspecified)
17.4	88.9	2900	CC(C)(C)c1ccc(CN2CCN(C(=O)CCc3cc(-c4ccc(C(F)(F)F)cc4)n(-c4ccc(Cl)nn4)n3)CC2)cc1
67.3	92.7	–	CC(C)(C)c1ccc(OC(=O)CCc2cc(-c3ccc(F)cc3)n(-c3ccc(Cl)nn3)n2)cc1
90.8	83.4	–	O=C(CCc1cc(-c2ccc(F)cc2)n(-c2ccc(Cl)nn2)n1)Oc1ccc(-c2ccsc2)cc1
50.1	69.2	> 10000	COc1ccc(-n2nc(CCC(=O)N3CCN(Cc4ccc(C(C)(C)C)cc4)CC3)cc2-c2ccc(F)cc2)nn1
90.1	86.5	–	CCCCCCCOc1ccc(OC(=O)CCc2cc(-c3ccc(F)cc3)n(-c3ccc(Cl)nn3)n2)cc1
70.5	116	–	Cc1ccc(-c2cc(CCC(=O)Oc3ccc(OC(F)(F)F)cc3)nn2-c2ccc(Cl)nn2)cc1
88.3	91.6	–	COc1ccc(NC(=O)CCc2cc(-c3ccc(F)cc3)n(-c3ccc(Cl)nn3)n2)cc1
86.5	95	–	Cc1ccc(-c2cc(CCC(=O)Oc3ccc(Oc4ccc(C(F)(F)F)cc4)cc3)nn2-c2ccc(Cl)nn2)cc1
106	90	–	Cc1ccc(-c2cc(CCC(=O)Nc3ccc(N4CCOCC4)nc3)nn2-c2ccc(Cl)nn2)cc1
111	71.7	–	O=C(CCc1cc(-c2ccc(F)cc2)n(-c2ccc(Cl)nn2)n1)Oc1ccc(-n2ccnc2)cc1
13.2	143	2600	CC(C)(C)c1ccc(CN2CCN(C(=O)CCc3cc(-c4ccc(F)cc4)n(-c4ccc(Cl)cc4)n3)CC2)cc1
77.2	92	–	O=C(CCc1cc(-c2ccc(C(F)(F)F)cc2)n(-c2ccc(Cl)nn2)n1)Oc1ccc(C2CCCC2)cc1
14.6	107	2800	Cc1ccc(-c2cc(CCC(=O)N3CCN(Cc4ccc(C(C)(C)C)cc4)CC3)nn2-c2ccc(Cl)nn2)cc1
